The nature of data set [1]: Intrinsic clearance in human liver microsomes by LC-MS/MS analysis. The data set is classed as ADME. Conditions: read-out: CLH. Summed up: (§1)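 Compound at 1 µM with liver microsomes (CYP 0.25 µM) in 0.1 M potassium phosphate, pH 7.4, at 37 °C. Final solvent was 0.975% acetonitrile and 0.025% DMSO. Mix prewarmed 5 min, then started with 1.3 mM NADPH; no-NADPH controls were run. Sampled at 0–60 min into acetonitrile and followed by LC-MS/MS for substrate loss. T1/2 was scaled to CLint by the well-stirred model.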

Data set [2] can be described thus: Lipophilicity, log D of the compound at pH 7.4 by shake-flask method. The data set is classed as physicochemical. Particulars: buffer.
Data set [3] is described as follows: Intrinsic clearance in rat liver microsomes by LC-MS/MS analysis. The data set is classed as ADME. Particulars: read-out: CLH. Summed up:
as §1

Data set [4] in a line: Cmax in male Wistar-Han rat at 10 mg/kg, po. It is filed as ADME, organism-based. Particulars: in vivo. Also noted: dose 10 mg/kg, route oral.
Data set [5] is described as follows: Tmax in male Wistar-Han rat at 10 mg/kg, po. It is filed as ADME, organism-based. Also on record: dose 10 mg/kg, route oral. Conditions: in vivo.
The nature of data set [6]: Plasma clearance in male Wistar-Han rat at 1 mg/kg, iv. It is filed as ADME, organism-based. Also noted: dose 1 mg/kg, route intravenous.
Data set [7] in a line: Volume of distribution at steady state in male Wistar-Han rat at 1 mg/kg, iv. Conditions: in vivo, read-out: Vdss. Also on record: dose 1 mg/kg, route intravenous. It is filed as ADME, organism-based.
The nature of data set [8]: AUC (0 to infinity) in male Wistar-Han rat at 1 mg/kg, iv. Also on record: time infinity, dose 1 mg/kg, route intravenous. It is filed as ADME, organism-based. Conditions: plasma.
Data set [9] can be described thus: AUC (0 to infinity) in male Wistar-Han rat at 10 mg/kg, po. Also on record: time infinity, dose 10 mg/kg, route oral. The data set is classed as ADME, organism-based. Particulars: plasma. In outline:
(§2)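 Jugular vein-cannulated male Wistar-Hannover rats (230-250 g), n = 3, fasted overnight and fed after the 4 h sample; oral dosing in the i.v. formulations, except the SEDDS formulation used 90% water. Serial blood 0.083–24 h, K2EDTA plasma, LC-MS/MS against standard curve; non-compartmental AUC0-∞ by linear trapezoid rule.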

The nature of data set [10]: Terminal elimination half life in Wistar-Han rat at 1 mg/kg, iv. It is filed as ADME, organism-based. Also on record: dose 1 mg/kg, route intravenous. Conditions: in vivo, read-out: beta t1/2 (converted).
A short description of data set [11]: Terminal elimination half life in Wistar-Han rat at 10 mg/kg, po. It is filed as ADME, organism-based. Also on record: dose 10 mg/kg, route oral. Conditions: in vivo, read-out: beta t1/2 (converted). In outline:
(§3)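 Male Wistar-Hannover rats (230–250 g, n = 3), jugular-cannulated, were fasted overnight and dosed by oral gavage. Vehicle depended on compound: SEDDS/water or propylene glycol/sodium phosphate pH 7.4. Blood was collected at 0.083–24 h into K2EDTA and the plasma analyzed by LC-MS/MS. Terminal half-life came from the non-compartmental ln-concentration slope.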

The nature of data set [12]: Oral bioavailability in male Wistar-Han rat at 10 mg/kg. It is filed as ADME, organism-based. Particulars: in vivo. Summed up:
(§4)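 Male Wistar-Hannover rats (230-250 g, cannulated; n = 3) fasted overnight, fed after the 4 h sample, and dosed orally in the i.v. formulations or 10% SEDDS:90% water. Serial blood sampled 0.083–24 h into K2EDTA. Plasma measured by LC-MS/MS against a standard curve. Cmax and Tmax read from individual profiles; F = oral AUC0-∞ relative to i.v. AUC0-∞.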

Data set [13] is described as follows: Apparent permeability from apical to basolateral side in human Caco2 cells by LC-MS/MS analysis. The data set is classed as ADME, cell-based. Conditions: Caco-2.
Data set [14] in a line: Cmax in male Wistar-Han rat at 5 mg/kg, po. The data set is classed as ADME, organism-based. Also noted: dose 5 mg/kg, route oral. Particulars: in vivo. In outline: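 Jugular vein-cannulated male Wistar-Hannover rats (230-250 g), n = 3, fasted overnight and fed after the 4 h sample. Single oral dose in compound-specific vehicles (10% SEDDS:90% water, or propylene glycol with 20 mM sodium phosphate pH 7.4). Serial blood at 0.083–24 h into K2EDTA. Plasma protein-precipitated with internal standard and analysed by LC-MS/MS. Cmax read directly from individual concentration–time curves.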

Data set [15] is described as follows: AUC (0 to infinity) in male Wistar-Han rat at 5 mg/kg, po. It is filed as ADME, organism-based. Also noted: time infinity, dose 5 mg/kg, route oral. Conditions: plasma. In outline: as §2
A short description of data set [16]: Terminal elimination half life in Wistar-Han rat at 5 mg/kg, po. It is filed as ADME, organism-based. Also on record: dose 5 mg/kg, route oral. Particulars: in vivo, read-out: beta t1/2 (converted). In outline: as §3
Data set [17] can be described thus: Oral bioavailability in male Wistar-Han rat at 5 mg/kg. It is filed as ADME, organism-based. Particulars: in vivo. In outline: as §4
A short description of data set [18]: Oral bioavailability in male Wistar-Han rat assessed as dose escapes hepatic metabolism. It is filed as ADME, organism-based. Particulars: in vivo.
The nature of data set [19]: Oral bioavailability in male Wistar-Han rat assessed as fraction of absorbed dose. It is filed as ADME, organism-based. Particulars: in vivo, read-out: Fabs.

*1 amine or outer side, *2 acyl side, *3 side chain or, on linkers, in order; H or OH if unused. Where a SMILES comes first, the peptide text is derived from it. [ ]: non-standard residue; d: D form. X1 = CN([C@@H](CCN1CCCCC1)C(=O)[*:2])[*:1]; NMeW = CN[C@@H](Cc1c[nH]c2ccccc12)C(=O)O; NMeY = CN[C@@H](Cc1ccc(O)cc1)C(=O)O; NMeLys(Me) = CNCCCC[C@H](NC)C(=O)O; NMeI = CC[C@H](C)[C@H](NC)C(=O)O; NMeL = CN[C@@H](CC(C)C)C(=O)O; dNMeL = CN[C@H](CC(C)C)C(=O)O; NMeK = CN[C@@H](CCCCN)C(=O)O; NMeS = CN[C@@H](CO)C(=O)O

Take `CC[C@H](C)[C@H]1C(=O)N[C@@H](CC(C)C)C(=O)N2CCC[C@@H]2C(=O)N(C)[C@@H](Cc2ccc(O)cc2)C(=O)N[C@@H](CC(C)C)C(=O)N(C)[C@H](CC(C)C)C(=O)N1C` (cyclo(L[dNMeL][NMeI]L[dP][NMeY])): the CLint scaled in data set [1] is greater than 300 mL/min/kg.

For the molecule `CC(C)C[C@@H]1NC(=O)[C@H](Cc2ccc(O)cc2)N(C)C(=O)[C@H]2CCCN2C(=O)[C@H](CC(C)C)NC(=O)[C@H](CCCCN)N(C)C(=O)[C@@H](CC(C)C)N(C)C1=O` (cyclo(L[dNMeL][NMeK]L[dP][NMeY])), the logD in [2] was 0.678. Also, the CLint scaled in data set [3] is less than 9 mL/min/kg; in data set [1], less than 8 mL/min/kg. Also, the Cmax in [4] is 18.3 ng/mL. The Tmax in data set [5] was 1.56 h. The same molecule displayed a clearance in data set [6] of 10.4 mL/min/kg. Further, in data set [7], the Vd came out at 0.93 L/kg. Further, the AUC(0-inf) was 1640 ng·h/mL in data set [8] and 18.1 ng·h/mL in data set [9]. Further, the values for the half-life in data set [10] and in data set [11] were 1.01 h and 1.56 h, respectively. For the same molecule, the bioavailability in data set [12] turned out to be 0.09%. In addition, the apparent permeability from apical to basolateral (Papp A→B) in data set [13] is 0.09 ×10⁻⁶ cm/s.

For the molecule `CC(C)C[C@@H]1NC(=O)[C@H](Cc2ccc(O)cc2)N(C)C(=O)[C@H]2CCCN2C(=O)[C@H](CC(C)C)NC(=O)[C@H](CC(C)C)N(C)C(=O)[C@@H](CC(C)C)N(C)C1=O` (cyclo(L[dNMeL][NMeL]L[dP][NMeY])), the CLint scaled in data set [1] was 120 mL/min/kg.

In the case of `CNCCCC[C@H]1C(=O)N[C@@H](CC(C)C)C(=O)N2CCC[C@@H]2C(=O)N(C)[C@@H](Cc2ccc(O)cc2)C(=O)N[C@@H](CC(C)C)C(=O)N(C)[C@H](CC(C)C)C(=O)N1C` (cyclo(L[dNMeL][NMeLys(Me)]L[dP][NMeY])), the logD in data set [2] came out at 0.723. Further, the CLint scaled in data set [1] came out at 9 mL/min/kg.

`CC(C)C[C@@H]1NC(=O)[C@H](Cc2ccc(O)cc2)N(C)C(=O)[C@H]2CCCN2C(=O)[C@H](CC(C)C)NC(=O)[C@H](CO)N(C)C(=O)[C@@H](CC(C)C)N(C)C1=O` (cyclo(L[dNMeL][NMeS]L[dP][NMeY])) displayed a log distribution coefficient (logD) in data set [2] of 2.61. The figures for the CLint scaled in data set [3] and in data set [1] were 96 mL/min/kg and 80 mL/min/kg, respectively. Also, in data set [14], the Cmax turned out to be 9.86 ng/mL. In addition, the clearance in data set [6] came to 60.4 mL/min/kg. Further, the Vd in data set [7] turned out to be 4.3 L/kg. Besides, the AUC(0-inf) was determined as 282 ng·h/mL in data set [8] and 42.3 ng·h/mL in data set [15]. The half-life in data set [10] is 1.46 h; in data set [16], 2.82 h. In addition, in [17], the bioavailability is 2.03%. In data set [13], the apparent permeability from apical to basolateral (Papp A→B) was found to be 3.3 ×10⁻⁶ cm/s. Besides, the Fh in data set [18] turned out to be 14%. Besides, the Fa in data set [19] was 14.5%.

Consider `CC(C)C[C@@H]1NC(=O)[C@H](Cc2ccc(O)cc2)N(C)C(=O)[C@H]2CCCN2C(=O)[C@H](CC(C)C)NC(=O)[C@H](Cc2c[nH]c3ccccc23)N(C)C(=O)[C@@H](CC(C)C)N(C)C1=O` (cyclo(L[dNMeL][NMeW]L[dP][NMeY])), for which the log distribution coefficient (logD) in [2] is 4.07. Also, the CLint scaled in data set [1] was found to be 56 mL/min/kg.

On to `CC(C)C[C@@H]1NC(=O)[C@H](Cc2ccc(O)cc2)N(C)C(=O)[C@H]2CCCN2C(=O)[C@H](CC(C)C)NC(=O)[C@H](Cc2ccc(O)cc2)N(C)C(=O)[C@@H](CC(C)C)N(C)C1=O` (cyclo(L[dNMeL][NMeY]L[dP][NMeY])), for which the logD in data set [2] turned out to be 3.82. In data set [1], the CLint scaled worked out at 29 mL/min/kg.

In data set [2], `CC(C)C[C@@H]1NC(=O)[C@H](Cc2ccc(O)cc2)N(C)C(=O)[C@H]2CCCN2C(=O)[C@H](CC(C)C)NC(=O)[C@H](CCN2CCCCC2)N(C)C(=O)[C@@H](CC(C)C)N(C)C1=O` (cyclo(L[dNMeL][X1]L[dP][NMeY])) gave a logD of 2.2. Further, the CLint scaled in [1] is less than 8 mL/min/kg.

Values taken from ChEMBL document CHEMBL3217723, “Optimizing PK properties of cyclic peptides: the effect of side chain substitutions on permeability and clearance()” (Medchemcomm, 2012).
